According to ChEMBL document CHEMBL1154958, “Novel molecular hybrids of cinnamic acids and guanylhydrazones as potential antitubercular agents” (Bioorg Med Chem Lett, 2010):
In brackets after ≈: the same amount, converted by molar mass.

Key:
[1] = test system: Mycobacterium tuberculosis; experiment: Antituberculosis activity against Mycobacterium tuberculosis H37Rv after 7 days by resazurin microtiter assay; assay type: functional; conditions: 168 h
Summary of the method: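 H37Rv suspension seeded at 10⁵ cells/well in Middlebrook 7H9 broth. Compounds were serially diluted on the plate, and controls got matching DMSO. Plates were incubated at 37 °C for 7 days, then fresh 0.02% resazurin was added and plates incubated a further 48 h. MIC was the lowest concentration giving complete inhibition, read visually by colour.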

[2] = Cytotoxicity against african green monkey Vero C1008 cells after 72 hrs by MTT assay; assay type: cell-based; conditions: chlorocebus sabaeus
[3] = Cytotoxicity against african green monkey Vero C1008 cells assessed as cell viability at 125 ug/ml after 72 hrs by MTT assay; assay type: cell-based; conditions: chlorocebus sabaeus, read-out: Activity
[4] = Cytotoxicity against african green monkey Vero C1008 cells assessed as cell viability at 62.5 ug/ml after 72 hrs by MTT assay; assay type: cell-based; conditions: chlorocebus sabaeus, read-out: Activity
[5] = Cytotoxicity against african green monkey Vero C1008 cells assessed as cell viability at 31.25 ug/ml after 72 hrs by MTT assay; assay type: cell-based; conditions: chlorocebus sabaeus, read-out: Activity
[6] = Cytotoxicity against african green monkey Vero C1008 cells assessed as cell viability at 2000 ug/ml after 72 hrs by MTT assay; assay type: cell-based; conditions: chlorocebus sabaeus, read-out: Activity
[7] = Cytotoxicity against african green monkey Vero C1008 cells assessed as cell viability at 1000 ug/ml after 72 hrs by MTT assay; assay type: cell-based; conditions: chlorocebus sabaeus, read-out: Activity

Row | SMILES | MIC [1] | CC50 at 72 h [2] | viability at 72 h, 125 ug/ml [3] | viability at 72 h, 62.5 ug/ml [4] | viability at 72 h, 31.25 ug/ml [5] | viability at 72 h, 2000 ug/ml [6] | viability at 72 h, 1000 ug/ml [7]
1 | N=C(N)N/N=C/c1ccc(O)cc1 | 1120 µM (≈ 200 µg/mL) | – | – | – | – | – | –
2 | O=C(O)/C=C/c1ccccc1 [CINNAMIC ACID] | 675 µM (≈ 100 µg/mL) | – | – | – | – | – | –
3 | NNC(=O)c1ccncc1 [ISONIAZID] | 1.8 µM (≈ 0.247 µg/mL) | 5.83 mM | 95.5% | 98.5% | 99.3% | 23.1% | 31.7%
4 | O=C(/C=C/c1ccccc1)Oc1ccccc1 [PHENYL CINNAMATE] | 502 µM (≈ 113 µg/mL) | – | – | – | – | – | –
